According to ChEMBL document CHEMBL1152963, “Synthesis and antimicrobial activity of 4-hydroxy-4-(pyridyl)alk-3-en-2-ones” (2009):
≈ marks a conversion by molar mass, not a printed value.

Legend:
Format in all cases: functional
Escherichia coli = assay: Antimicrobial activity against Escherichia coli […] after 24 hrs by dilution susceptibility assay
Outline: (§1)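 Broth microdilution MIC per CLSI recommendations, ATCC strains, 96-well format, no agitation; inoculum 2 × 10⁵ bacterial cells per well; incubated 24 h at 37 °C; MIC as average of 3 independent experiments.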

Staphylococcus aureus = assay: Antimicrobial activity against Staphylococcus aureus ATCC 6538 after 24 hrs by dilution susceptibility assay; conditions: ATCC 6538, 24 h; outline: as §1
Bacillus subtilis = assay: Antimicrobial activity against Bacillus subtilis ATCC 11229 after 24 hrs by dilution susceptibility assay; conditions: ATCC 11229, 24 h; outline: as §1

Row | Compound | MIC (Escherichia coli) [mg/L] | MIC (Staphylococcus aureus) [mg/L] | MIC (Bacillus subtilis) [mg/L]
1 | CC(=O)/C=C(\O)c1cccnc1 | 402 (≈ 2460 µM) | 392 (≈ 2400 µM) | 397 (≈ 2430 µM)
2 | CCC(=O)C(C)C(=O)c1ccccn1 (stereo unspecified) | 391 (≈ 2040 µM) | 758 (≈ 3960 µM) | 786 (≈ 4110 µM)
3 | CC(=O)/C=C(\O)c1ccccn1 | 379 (≈ 2320 µM) | 46.9 (≈ 287 µM) | 190 (≈ 1160 µM)
4 | CCC(=O)/C=C(\O)c1cccnc1 | 379 (≈ 2140 µM) | 380 (≈ 2150 µM) | 374 (≈ 2110 µM)
5 | CCCC(=O)/C=C(\O)c1ccccn1 | 97.8 (≈ 512 µM) | 192 (≈ 1000 µM) | 97.2 (≈ 509 µM)
6 | CCC(=O)/C=C(\O)c1ccccn1 | 195 (≈ 1100 µM) | 23.6 (≈ 133 µM) | 211 (≈ 1190 µM)

Now from value to compound:

Row | MIC (Escherichia coli) [mg/L] | MIC (Staphylococcus aureus) [mg/L] | MIC (Bacillus subtilis) [mg/L] | Compound
7 | 47.7 (≈ 232 µM) | 96.5 (≈ 470 µM) | 48.1 (≈ 235 µM) | CCCCC(=O)/C=C(\O)c1ccccn1
8 | 94.1 (≈ 492 µM) | 193 (≈ 1010 µM) | 200 (≈ 1050 µM) | CCCC(=O)/C=C(\O)c1cccnc1
9 | 95.4 (≈ 465 µM) | 95.5 (≈ 465 µM) | 95.4 (≈ 465 µM) | CCCCC(=O)/C=C(\O)c1cccnc1
10 | 95.8 (≈ 425 µM) | 95.1 (≈ 422 µM) | 94.6 (≈ 420 µM) | O=C(/C=C(\O)c1cccnc1)c1ccccc1
11 | 24.1 (≈ 107 µM) | 47.4 (≈ 210 µM) | 24.5 (≈ 109 µM) | O=C(/C=C(\O)c1ccccn1)c1ccccc1
12 | 6.99 (≈ 20 µM) | 3.19 (≈ 9.13 µM) | 12.5 (≈ 35.7 µM) | CC1(C)S[C@@H]2[C@H](NC(=O)[C@H](N)c3ccccc3)C(=O)N2[C@H]1C(=O)O [AMPICILLIN]
